The record followed here is ChEMBL document CHEMBL3992522, “Antileishmanial Activity of Pyrazolopyridine Derivatives and Their Potential as an Adjunct Therapy with Miltefosine” (J Med Chem, 2017).

Usually inhibition in vivo stands for the change of the read-out against control, counted positive when it falls. Broadly, the IC50 is the concentration at which inhibition is half-maximal. In general, CC50 refers to the concentration at which the toxic effect on the cells reaches its halfway point.

Some results are limits rather than exact numbers.

Series [1] has as its system Mus musculus. Description: Increase in iNOS-mediated NO generation in Balb/c mouse splenocytes infected with Leishmania donovani amastigote forms at 25 mg/kg, po for 5 consecutive days measured on day 4 post last treatment followed by soluble Leishmania donovani promastigote antigen-stimulation for 72 hrs by Griess assay relative to control. It counts as functional.
Series [2] concerns Mus musculus. Description: Decrease in TGFbeta level in Balb/c mouse splenocytes infected with Leishmania donovani amastigote forms at 25 mg/kg, po administered for 5 consecutive days measured on day 4 post last treatment by sandwich ELISA relative to control. It is filed as functional. Conditions: 96 h.
Series [3] has as its system Leishmania donovani. Description: Antileishmanial activity against Leishmania donovani MHOM/IN/80/DD8 amastigote forms harboring luciferase gene infected in mouse J774 cells after 72 hrs by Steady-Glo reagent based luminescence assay. It counts as functional, cell-based. Conditions: MHOM/IN/80/DD8, J774, 72 h.
Series [4] is described as follows: Selectivity index, ratio of CC50 for mouse J774 cells to IC50 for Leishmania donovani MHOM/IN/80/DD8 amastigote forms infected in mouse J774 cells. It counts as toxicity, cell-based. Conditions: read-out: Ratio CC50/IC50. The method in brief: (§1)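 CC50: Vero or J774 cells (1×10^5/well) exposed 72 h to seven two-fold dilutions, 500–7.81 μM; MTT 2 h at 37 °C, formazan in DMSO read at 540 nm. IC50: luciferase-expressing Dd8 amastigotes in J774 macrophages (1:8), 72 h, luminescence, four-parameter Hill fit. SI = CC50/IC50, IC50 mean of three experiments.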

The test system of series [5] is Leishmania donovani. Briefly: Antileishmanial activity against Leishmania donovani amastigote forms infected in Balb/c mouse assessed as inhibition of parasitic burden in liver at 5 mg/kg, po administered for 5 consecutive days measured on day 7 post last treatment by Giemsa staining based assay relative to control. It is filed as functional. Conditions: 168 h.
Series [6] relates to Mus musculus. Description: Decrease in TGFbeta level in Balb/c mouse splenocytes infected with Leishmania donovani amastigote forms at 25 mg/kg, po administered for 5 consecutive days measured on day 7 post last treatment by sandwich ELISA relative to control. It is filed as functional. Conditions: 168 h. (In an ELISA, binding on a coated surface is turned into a signal by an enzyme label.)

The nature of series [7]: Cytotoxicity against mouse J774 cells assessed as reduction in cell viability after 72 hrs by MTT assay. It is filed as cell-based. The method in brief: (§2)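 Vero and J774 cells seeded at 1×10^5 per well for 24 h, then exposed 72 h to seven two-fold dilutions from 500 to 7.81 μM. MTT solution (5 mg/mL stock) added for 2 h at 37 °C, formazan dissolved in DMSO and read at 540 nm. CC50 derived by the Huber and Koella method.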
In general terms: Tetrazolium assays rely on reduction of a dye to a coloured formazan, in cell work by metabolically active cells.

In series [8] the test system is Mus musculus. Description: Decrease in IL-10 level in Balb/c mouse splenocytes infected with Leishmania donovani amastigote forms at 25 mg/kg, po administered for 5 consecutive days measured on day 4 post last treatment by sandwich ELISA relative to control. It counts as functional. Conditions: 96 h.
The test system of series [9] is Leishmania donovani. Description: Antileishmanial activity against Leishmania donovani MHOM/IN/80/DD8 amastigote forms harboring luciferase gene infected in mouse J774 cells at 25 uM after 72 hrs by Steady-Glo reagent based luminescence assay relative to control. It counts as functional. Conditions: MHOM/IN/80/DD8, J774, 72 h, read-out: GI. The method in brief: (§3)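 Stationary-phase luciferase-expressing Dd8 promastigotes infected into J774 macrophages (4×10^4/mL seeded, 24 h, 37 °C, 5% CO2) at 1:8 macrophage:parasite for 24 h. Non-internalised parasites washed off. Compounds added at 50 and 25 µM in RPMI/10% FBS for 72 h. Lysis with Steady-Glo luciferin reagent plus PBS, luminescence read. Inhibition relative to untreated infected controls.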

Series [10] in a line: Cytotoxicity against African green monkey Vero cells assessed as reduction in cell viability after 72 hrs by MTT assay. It counts as cell-based. Conditions: chlorocebus sabaeus. The method in brief:
as §2

The subject of series [11] is Leishmania donovani. Briefly: Antileishmanial activity against Leishmania donovani MHOM/IN/80/DD8 promastigote forms harboring luciferase gene at 25 uM after 72 hrs by Steady-Glo reagent based luminescence assay relative to control. It counts as functional. Conditions: MHOM/IN/80/DD8, 72 h, read-out: GI. Summed up:
(§4)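 Exponential-phase Dd8-Luc promastigotes at 1×10^6/mL in M199 with 10% FBS, 24 °C, given 50 and 25 µM for 72 h. Vehicle 0.1% DMSO. Steady-Glo added 1:1, luminescence (RLU) read. IC50 from four-parameter Hill regression, derived only where inhibition exceeded 90%. Means of at least three independent experiments.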

Series [12] has as its system Mus musculus. Description: Increase in IL-12 level in Balb/c mouse splenocytes infected with Leishmania donovani amastigote forms at 25 mg/kg, po administered for 5 consecutive days measured on day 7 post last treatment by sandwich ELISA relative to control. It is filed as functional.
Series [13] concerns Mus musculus. Briefly: Decrease in IL-10 level in Balb/c mouse splenocytes infected with Leishmania donovani amastigote forms at 25 mg/kg, po administered for 5 consecutive days measured on day 7 post last treatment by sandwich ELISA relative to control. Conditions: 168 h. It counts as functional.
In series [14] the test system is Mus musculus. Briefly: Increase in IFNgamma level in Balb/c mouse splenocytes infected with Leishmania donovani amastigote forms at 25 mg/kg, po administered for 5 consecutive days measured on day 7 post last treatment by sandwich ELISA relative to control. It counts as functional.
The test system of series [15] is Leishmania donovani. Description: Antileishmanial activity against Leishmania donovani MHOM/IN/80/DD8 amastigote forms harboring luciferase gene infected in mouse J774 cells at 50 uM after 72 hrs by Steady-Glo reagent based luminescence assay relative to control. Conditions: MHOM/IN/80/DD8, J774, 72 h, read-out: GI. It is filed as functional. The method in brief: as §3

The test system of series [16] is Mus musculus. Briefly: Increase in IL-12 level in Balb/c mouse splenocytes infected with Leishmania donovani amastigote forms at 25 mg/kg, po administered for 5 consecutive days measured on day 4 post last treatment by sandwich ELISA relative to control. It is filed as functional.
In series [17] the test system is Mus musculus. Description: Increase in TNFalpha level in Balb/c mouse splenocytes infected with Leishmania donovani amastigote forms at 25 mg/kg, po administered for 5 consecutive days measured on day 4 post last treatment by sandwich ELISA relative to control. It counts as functional.
Series [18] can be described thus: Selectivity index, ratio of CC50 for African green monkey Vero cells to IC50 for Leishmania donovani MHOM/IN/80/DD8 amastigote forms infected in mouse J774 cells. It is filed as toxicity, cell-based. Conditions: read-out: Ratio CC50/IC50. Summed up:
as §1

Series [19] concerns Mus musculus. Description: Increase in TNFalpha level in Balb/c mouse splenocytes infected with Leishmania donovani amastigote forms at 25 mg/kg, po administered for 5 consecutive days measured on day 7 post last treatment by sandwich ELISA relative to control. It is filed as functional.
Series [20] deals with Leishmania donovani. Briefly: Antileishmanial activity against Leishmania donovani amastigote forms infected in Balb/c mouse assessed as inhibition of parasitic burden in spleen at 5 mg/kg, po administered for 5 consecutive days measured on day 7 post last treatment by Giemsa staining based assay relative to control. Conditions: 168 h. It is filed as functional.
Series [21] relates to Mus musculus. Description: Increase in IFNgamma level in Balb/c mouse splenocytes infected with Leishmania donovani amastigote forms at 25 mg/kg, po administered for 5 consecutive days measured on day 4 post last treatment by sandwich ELISA relative to control. It counts as functional.
The test system of series [22] is Mus musculus. Description: Increase in iNOS-mediated NO generation in Balb/c mouse splenocytes infected with Leishmania donovani amastigote forms at 5 mg/kg, po for 5 consecutive days measured on day 4 and 7 post last treatment followed by soluble Leishmania donovani promastigote antigen-stimulation for 72 hrs by Griess assay relative to control. It counts as functional. Summed up: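 Splenocytes from treated infected BALB/c mice (5-day regimen, i.p. test compound, oral miltefosine; n = 5) isolated day 4 and day 7 post-treatment. Cultured in phenol red-free RPMI 1640 with 5 μg/mL SLA for 72 h at 37 °C, 5% CO2. Supernatant nitrite measured by Griess assay at 540 nm against a sodium nitrite standard curve.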

In series [23] the test system is Leishmania donovani. Description: Antileishmanial activity against Leishmania donovani MHOM/IN/80/DD8 promastigote forms harboring luciferase gene at 50 uM after 72 hrs by Steady-Glo reagent based luminescence assay relative to control. It counts as functional. Conditions: MHOM/IN/80/DD8, 72 h, read-out: GI. The method in brief:
as §4

`CCCCCCCCCCCCCCCCOP(=O)([O-])OCC[N+](C)(C)C` [MILTEFOSINE]: the “fold change (FC)” value was determined as 7.4 with Mus musculus [1]; 9.5 with Mus musculus [12]; 8.1 with Mus musculus [14]; 12.9 in the series on Mus musculus [16]; 6.5 with Mus musculus [17]; 5.3 with Mus musculus [19]. Moreover, the “fold change (FC)” value in the series with Mus musculus [21] amounted to 9.1; in the series with Mus musculus [22] it was 4.3. The inhibition in vivo at 25 mg/kg stood at 87.5% with Mus musculus [2], 94.6% with Mus musculus [6], 88.7% in the series with Mus musculus [8] and 92.9% in the series with Mus musculus [13]. For the same compound, the IC50 with Leishmania donovani [3] was 9.46 µM. The figures for the selectivity ratio in series [4] and in [18] were 5.8 and 5.3, respectively. In addition, the inhibition in vivo at 5 mg/kg in the series with Leishmania donovani [5] is > 75%; in the series with Leishmania donovani [20] it was > 61%. Also, the 50% cytotoxic concentration (CC50) at 72 h in series [7] is 55.7 µM; in series [10] it was 50.8 µM. Further, the figures for the inhibition of growth at 25 µM in the series on Leishmania donovani [9] and with Leishmania donovani [11] were 99.8% and 100%, respectively. Besides, the inhibition of growth at 50 µM in the series with Leishmania donovani [15] and in the series on Leishmania donovani [23] was 100% in each case.
